The target of test [1] is T1, Peroxisome proliferator-activated receptor alpha (Homo sapiens) (UniProt Q07869).
T1 sequence (whole entry): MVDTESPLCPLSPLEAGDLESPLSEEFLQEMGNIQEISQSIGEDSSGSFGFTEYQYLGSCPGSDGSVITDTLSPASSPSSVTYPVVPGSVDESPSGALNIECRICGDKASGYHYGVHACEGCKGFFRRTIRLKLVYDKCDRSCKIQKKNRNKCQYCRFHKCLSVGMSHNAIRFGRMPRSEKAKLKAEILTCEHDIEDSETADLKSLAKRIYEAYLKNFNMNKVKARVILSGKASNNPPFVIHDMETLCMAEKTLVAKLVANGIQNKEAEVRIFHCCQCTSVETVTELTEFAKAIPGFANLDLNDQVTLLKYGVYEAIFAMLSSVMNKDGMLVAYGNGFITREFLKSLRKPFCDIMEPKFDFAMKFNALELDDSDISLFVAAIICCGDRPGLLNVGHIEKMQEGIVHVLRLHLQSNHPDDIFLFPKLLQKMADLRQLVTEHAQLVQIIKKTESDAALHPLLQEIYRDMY
In words: Transactivation of PPARalpha expressed in HEK293A cells co-expressing GAL4 at 150 uM after 16 to 18 hrs by luciferase reporter gene assay relative to control. In kind it is cell-based. The settings on record: HEK293-A. The essentials:
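Single-concentration agonist-mode transactivation: GAL4–PPARα or GAL4–PPARγ chimera, calcium-phosphate transfected into HEK293A cells with reporter, renilla and pGEM plasmids. […] Firefly luciferase read after 16–18 h. Values are ± SEM.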
A general note: Reporter assays use an easily measured gene product as a stand-in for the process of interest.

Test [2] addresses T2, Peroxisome proliferator-activated receptor alpha (Homo sapiens, UniProt Q07869).
T2 sequence (Q07869 whole entry): T1 sequence (whole entry)
In words: Transactivation of PPARalpha expressed in HEK293A cells co-expressing GAL4 after 16 to 18 hrs by luciferase reporter gene assay. Format: cell-based, HEK293-A. In outline:
(§1)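 HEK293A cells cultured to 70–80% confluency, moved to serum-free medium, then calcium-phosphate co-transfected with GAL4–PPARα, luciferase reporter, renilla and pGEM plasmids. Compounds added 6 h after transfection and run in agonist mode. Firefly luciferase activity measured after 16–18 h. Five concentrations from 1 to 150 µM, at least three separate experiments, EC50 ± SEM.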

For test [3], the target named is T1, Peroxisome proliferator-activated receptor alpha (Homo sapiens). In words: Binding affinity to PPARalpha LBD at 100 uM after 2 hrs by TR-FRET analysis. The essentials: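 After 2 h incubation, excitation at 340 nm and emission at 520 and 495 nm. The 520/495 ratio is normalized to clofibric acid as 100%.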
For test [4] the target is unchanged. In words: Antagonist activity at PPARalpha expressed in HEK293A cells co-expressing GAL4 assessed as inhibition of GW7647-induced transactivation activity at 1 to 150 uM after 16 to 18 hrs by luciferase reporter gene assay. In kind it is functional, cell-based. The settings on record: HEK293-A. In outline: (§2)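 GAL4–PPARα chimera in HEK293A cells grown to 70–80% confluency over 16 h, then switched to serum-free medium. Cells co-transfected by calcium phosphate with reporter, renilla, pGEM and receptor plasmids. […] Firefly luciferase read after 16–18 h. Five concentrations, 1–150 µM, at least three separate experiments, IC50 ± SEM.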

In test [5] the target is T3, Peroxisome proliferator-activated receptor gamma (Homo sapiens) (UniProt P37231).
T3 sequence (whole entry): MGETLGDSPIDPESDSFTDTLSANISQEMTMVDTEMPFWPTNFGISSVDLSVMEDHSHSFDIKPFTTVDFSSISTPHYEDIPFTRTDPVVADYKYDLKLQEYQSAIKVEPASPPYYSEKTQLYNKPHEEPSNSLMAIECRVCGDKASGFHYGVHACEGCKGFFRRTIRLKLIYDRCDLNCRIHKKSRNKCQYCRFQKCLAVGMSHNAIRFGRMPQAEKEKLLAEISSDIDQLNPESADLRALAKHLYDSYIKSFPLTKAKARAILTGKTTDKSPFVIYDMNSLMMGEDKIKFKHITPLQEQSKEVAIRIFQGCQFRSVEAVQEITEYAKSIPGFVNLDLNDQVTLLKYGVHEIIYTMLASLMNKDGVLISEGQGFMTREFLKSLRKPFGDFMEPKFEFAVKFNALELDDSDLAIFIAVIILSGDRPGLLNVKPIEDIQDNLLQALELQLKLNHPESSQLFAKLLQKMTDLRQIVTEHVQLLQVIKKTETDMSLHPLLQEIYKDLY
In words: Transactivation of PPARgamma expressed in HEK293A cells co-expressing GAL4 at the concentration corresponding to IC50 or EC50 on PPARalpha after 16 to 18 hrs by luciferase reporter gene assay. The settings on record: HEK293-A.

Test [6] concerns the target T2, Peroxisome proliferator-activated receptor alpha. In words: (§3) Antagonist activity at PPARalpha expressed in HEK293 cells co-expressing GAL4 assessed as inhibition of GW7647-induced transactivation activity after 16 to 18 hrs by luciferase reporter gene assay. In kind it is functional, cell-based. The essentials: as §2
The target is the same in test [7]. Kind of test: Binding affinity to PPARalpha LBD after 2 hrs by TR-FRET analysis. In outline: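 TR-FRET competitive binding to PPARα LBD. Five concentrations, three independent experiments. After 2 h incubation, excitation at 340 nm, emission at 520 nm (fluorescein acceptor) and 495 nm (terbium donor). Ratio 520/495 used to derive IC50.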
(In general: TR-FRET usually uses a lanthanide donor and a delayed reading to cut background.)

Test [8] concerns the target T1, Peroxisome proliferator-activated receptor alpha (Homo sapiens). Kind of test: Transactivation of PPARalpha expressed in HEK293A cells co-expressing GAL4 at 1 to 150 uM after 16 to 18 hrs by luciferase reporter gene assay. In kind it is cell-based. The settings on record: HEK293-A. In outline: as §1
In test [9] the target is T3, Peroxisome proliferator-activated receptor gamma (Homo sapiens). In words: Antagonist activity at PPARgamma expressed in HEK293A cells co-expressing GAL4 after 16 to 18 hrs by luciferase reporter gene assay. Format: functional, cell-based. The settings on record: HEK293-A.
Test [10] deals with T1, Peroxisome proliferator-activated receptor alpha (Homo sapiens). The description is as §3. In kind it is functional, cell-based. The essentials:
as §2

SMILES strings stand for the structures. The source made the active and inactive calls. The calls are words filed in the database; no cut-off is given here.

In the case of `Cc1ccc(C)c(OCCCC(C)(C)C(=O)NS(C)(=O)=O)c1`, in [1], the fold change (FC) was found to be 1.55. In addition, in test [2], the EC50 worked out at 7100 nM. The same compound came in with an Activity in test [3] of 118%. Besides, in [4], the inhibition result is “inactive”. Further, the result in test [5] was Active.

Regarding `CCCC(Sc1nc2ccc(OCC)cc2s1)C(=O)NS(C)(=O)=O` (stereo unspecified), the fold change (FC) in test [1] came out at 0.36. The results for the IC50 in [6] and in test [7] were 8870 nM and 480 nM, respectively. This compound registered an Activity in test [3] of 137%. Further, the result in test [8] was inactive. The result in test [5] was Active.

Regarding `CC(C)C(Sc1nc2cc(Cl)ccc2s1)C(=O)NS(C)(=O)=O` (stereo unspecified), the fold change (FC) in test [1] was found to be 0.47. For the same compound, the IC50 in test [6] was determined as 46500 nM. Besides, the result in [3] and in [5] was Active. Besides, the outcome in [8] was inactive.

For `CCCCCCC(Sc1nc2cc(Cl)ccc2s1)C(=O)NS(C)(=O)=O` (stereo unspecified), the fold change (FC) in test [1] is 0.04. Further, in test [6], the IC50 was 5100 nM. Besides, the inhibition result in test [9] is “Active”. Besides, in [3], the result was Active. For the same compound, the result in [8] was inactive.

For `CCCCC(Sc1nc2cc(Cl)ccc2s1)C(=O)NS(C)(=O)=O` (stereo unspecified), in test [1], the fold change (FC) was 0.08. For the same compound, the inhibition entry in test [10] was “Dose-dependent effect”. For the same compound, the IC50 in test [6] is 800 nM; in [7], 600 nM. Also, the Activity in test [3] is 117%. In test [8], the outcome was inactive.

Turning to `CCOc1ccc2nc(SC(C)C(=O)NS(C)(=O)=O)sc2c1` (stereo unspecified), the fold change (FC) in test [1] was determined as 1.84. Also, in test [2], a half-maximal effect (EC50) was put at 1590 nM. The outcome in test [3] and in test [5] was Active. Further, the inhibition result in test [4] is “inactive”.

`CC(C)(Oc1ccc(C(=O)c2ccc(Cl)cc2)cc1)C(=O)NS(C)(=O)=O`: the fold change (FC) in [1] is 1.1. The compound also registered an Activity in test [3] of 128%. Further, in test [8], the result was inactive. The inhibition entry in test [4] was “inactive”.

Take `CCCC(Sc1nc2cc(Cl)ccc2s1)C(=O)NS(C)(=O)=O` (stereo unspecified): the fold change (FC) in test [1] came to 0.28. The IC50 in test [6] was 600 nM; in test [7] it was 890 nM. In [3], this compound had an Activity of 80.9%. For the same compound, in test [8], the outcome was inactive. Further, the result in test [5] was Active.

On to `CC(C)(Oc1ccc(Cl)cc1)C(=O)NS(C)(=O)=O`, for which the fold change (FC) in [1] turned out to be 1.7. Further, the EC50 in [2] came out at 10700 nM. This compound also had an Activity in test [3] of 121%. Moreover, the inhibition result in test [4] was “inactive”. The outcome in [5] was Active.

As to `CC(C)(Oc1ccc(Cl)cc1)C(=O)O`, in test [1], the fold change (FC) was determined as 1.6. In test [4], the inhibition entry is “inactive”.

Consider `CC(C)(Oc1ccc(CCNC(=O)c2ccc(Cl)cc2)cc1)C(=O)NS(C)(=O)=O`, for which, in test [1], the fold change (FC) worked out at 0.44. For the same compound, in test [10], the inhibition result was “Dose-dependent effect”. The IC50 in [6] worked out at 68500 nM. The outcome in test [3] and in test [5] was Active. Also, in test [8], the outcome was inactive.

As to `CS(=O)(=O)NC(=O)C(Sc1nc2cc(Cl)ccc2s1)c1ccccc1` (stereo unspecified), the fold change (FC) in test [1] came out at 0.07. For the same compound, the IC50 in [6] was 900 nM; in test [7], 950 nM. Besides, the inhibition result in test [9] is “Active”. The compound also had an Activity in test [3] of 95.3%. For the same compound, the result in test [8] was inactive.

Broadly, the EC50 is the concentration giving half of the maximal effect. The low end stands for higher potency in that assay, the high end for lower potency in that assay. In general, IC50 refers to the concentration that gives 50% inhibition.

Values taken from ChEMBL document CHEMBL2150861, “Fibrate-derived N-(methylsulfonyl)amides with antagonistic properties on PPARα” (Eur J Med Chem, 2012).
